Compound activity (PubChem)
Compounds with a hit are over-represented: about 1.3% of the library has one in this group of screens.
Rev-RRE block: HIV-1 Rev-RRE binding inhibitors, primary screen, biochemical, FRET, protein-RNA interaction. P05866. AID 704, 2007. inhibition, % at 8 µM. actives 0.79% (n = 97,000). Rev peptide-RRE RNA binding;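 active = inhibition above the screen-wide mean plus 3 SD, cut at about 35% in these data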
Target sequence (P05866 whole entry, looked up): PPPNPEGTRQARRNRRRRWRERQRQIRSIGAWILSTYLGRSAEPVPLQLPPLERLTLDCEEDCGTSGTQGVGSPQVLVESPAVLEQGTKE
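Test system: Cy5-tagged RRE RNA duplex with fluorescein-tagged Rev peptide | Read-out: % inhibition of FRET ratio versus controls | Probe or stimulus: Labelled Rev peptide | Incubation: 5 min RNA-compound premix plus 15 min binding step, 25 °C | Technique: FRET fluorescence readout | Benchmarks: DMSO low control, neomycin B high control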
PTPN22 inh 2: PTPN22 phosphatase inhibitors, primary screen, biochemical, DiFMUP fluorescence, 2 µM. Tyrosine-protein phosphatase non-receptor type 22 (Homo sapiens), Q9Y2R2. recombinant LYP catalytic domain. inhibition, % at 2 µM. actives 0.21% (n = 96,000). AID 640, 2007;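 active = inhibition at 2 µM at or above a set limit, the screen mean plus 3 SD, cut at about 24% in these data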
EphB4 antag: EphB4-ephrin-B2 interaction antagonists, primary screen, biochemical, TNYL-RAW peptide probe, fluorescence polarization; Ephrin type-B receptor 4 (Homo sapiens), P54760; EphB4 LBD / TNYL-RAW-Alexa532 peptide; inhibition, % at 7 µM; actives 0.15% (n = 97,000); AID 720, 2007;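 active = inhibition above the screen-wide mean inhibition plus 3 SD, cut at about 15% in these data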
PTPN22 act: LYP phosphatase activators, primary screen, biochemical, DiFMUP fluorescence, 2 µM; activation, % at 2 µM; recombinant LYP; 0 = plate median, 100 = signal doubled; Tyrosine-protein phosphatase non-receptor type 22 (Homo sapiens), Q9Y2R2; actives 0.11% (n = 96,000);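 active = activation at 2 µM above a set limit, the mean plus 5 SD, cut at about 37% in these data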
Of the large screens only hits and unclear results are named; the others gave an inactive call; [ ] = dose if it differs, or a comment.

Cc1ccc2nc(/C(C#N)=C\c3ccc([N+](=O)[O-])o3)[nH]c2c1	Rev-RRE block 64[fluorescence artefact?]
O=[n+]1c2c(n([O-])c3cc(F)ccc31)CCCC2	none
COc1ccc(N=Cc2sc(O)c3ccccc23)cc1	Rev-RRE block 129[fluorescence artefact?]
O=C(CCCCCNS(=O)(=O)c1ccc(Br)cc1)NCCN1CCOCC1	none
CC1CCN(S(=O)(=O)c2cc(Br)cc(C(=O)NC3=NCCS3)c2)CC1	EphB4 antag 17
CC(=O)Oc1ccc(OC(C)=O)c(SCCCCCN2CCOCC2)c1	none
CCOC(=O)c1c(N2C(=O)Nc3cc(Cl)c(Cl)cc3N2O)sc2c1CCCCC2	PTPN22 inh 2 32
COc1ccc(/C(O)=C/c2nc3ccccc3n(-c3ccccc3)c2=O)cc1	Rev-RRE block 78
COc1ccc(C2=Nc3ccccc3OC2)cc1	none
Cc1ccc(S(=O)(=O)N(CC(=O)N2CCC(C)CC2)Cc2ccccc2F)cc1	none
CCOC(=O)C1=C(C)OC(N)=C(C#N)C1c1cc(OC)c2c(c1)OCO2 (centres undefined)	none
O=C1CC(N(CCc2ccccc2)C(=S)Nc2cc(Cl)ccc2Cl)C(=O)N1c1c(Cl)cccc1Cl (centres undefined)	none
Cc1ccc2nc(/C(C#N)=C\c3cc(C)n(-c4cccc([N+](=O)[O-])c4)c3C)[nH]c2c1	none
CN(C1CCCCC1)S(=O)(=O)c1ccc(NC(=S)NC(=O)c2cccs2)cc1	none
Cc1ccc2[nH]c3c(c2c1)CN(C(=O)CN1CC(C)OC(C)C1)CC3 (centres undefined)	Rev-RRE block 61
N#C/C(=C(/O)COC(=O)CCc1ccc(S(=O)(=O)N2CCOCC2)cc1)c1nc2ccccc2[nH]1	Rev-RRE block 45
Cc1ccc(-c2nnn(CC(=O)N3CCN(c4ccccc4)CC3)n2)o1	none
Cc1ccc(-c2nc3cccnc3o2)cc1NC(=O)COc1ccc(C(C)(C)C)cc1	EphB4 antag 82[fluorescence artefact?]
Clc1ccc(C2=Nn3c(nnc3-c3cc(-c4ccccc4)n[nH]3)SC2)cc1	PTPN22 inh 2 28
O=C(NCc1ccccc1)c1c[nH]c2cc3c(cc2c1=O)OCCO3	none
Cc1ccc(/C(C#N)=C\c2ccc(N3CCOCC3)o2)cc1	Rev-RRE block 96[fluorescence artefact?]
COc1ccc(-n2c(NC(=O)c3ccco3)c(C#N)c3nc4ccccc4nc32)cc1	Rev-RRE block 37
O=C(N/N=C/c1cccc([N+](=O)[O-])c1)c1cc2c(ccc3ccccc32)o1	PTPN22 inh 2 35
Oc1c(Cl)cc(Cl)cc1C=Nc1ccc2c(c1)OCCO2	Rev-RRE block 46
COc1cc(O)oc1C=Nc1ccc(Oc2ccccc2)cc1	none
COc1ccc(Cl)cc1NC(=O)Nc1cccc([N+](=O)[O-])c1C	none
COC(=O)/C(C(C)=O)=C(\C=C\N(C)C)N(C)C	none
Cc1ccc2nc(/C(C#N)=C\c3ccc(N4CCOCC4)o3)[nH]c2c1	Rev-RRE block 135[fluorescence artefact?]
O=[n+]1c2c(n([O-])c3cc(F)c(N4CCCC4)cc31)CCC2	Rev-RRE block 66[fluorescence artefact?]
COC(=O)\C(C(C)=O)=C(/C=C/C=C/C=C/N(C)C)N(C)C	Rev-RRE block 82
O=C(c1ccc(COc2c(F)c(F)cc(F)c2F)o1)N1CCN(c2ccc(Cl)cc2)CC1	none
Cc1ccc(-c2nc3cccnc3o2)cc1NC(=O)COc1ccc(Cl)cc1C	none
COc1ccc(N2CCN(S(=O)(=O)c3ccc4c(c3)CCCC4)CC2)c([N+](=O)[O-])c1	none
Cc1cc2nc(SCCOC(=O)Nc3ccc(Cl)cc3)nc(C)c2cc1C	none
O=C1NC(=S)N/C1=C/c1ccc(-c2c(Br)cc([N+](=O)[O-])cc2Br)o1	Rev-RRE block 38
CC(=O)c1ccc(N2CCN(C(=O)c3ccc(Br)cc3)CC2)c(F)c1	EphB4 antag 21
Cc1ccc(-n2c(O)c(C=Nc3ccc4c(c3)OCO4)c3ccccc3c2=O)cc1C	none
O=C(N/N=C/c1ccncc1)c1cc2c(ccc3ccccc32)o1	none
COc1cc(C2C(C#N)=C(N)Oc3cc(N(C)C)ccc32)cc2c1OCO2 (centres undefined)	Rev-RRE block 92[fluorescence artefact?]
CC1(C)CC(=O)C=C(NNC(=O)c2ccccc2O)C1	Rev-RRE block 36
O=[n+]1c2c(n([O-])c3cc(F)c(N4CCCC4)cc31)CCCC2	Rev-RRE block 79[fluorescence artefact?]
Cc1ccc2[nH]c3c(c2c1)CN(C(=O)CN1CCSCC1)CC3	Rev-RRE block 36
N#C/C(=C(/O)COC(=O)Cc1c[nH]c2ccccc12)c1nc2ccccc2[nH]1	none
